Here are results for 99 molecules from ChEMBL document CHEMBL4513216, “Probing the Open Global Health Chemical Diversity Library for Multistage-Active Starting Points for Next-Generation Antimalarials” (ACS Infect Dis, 2020).

The data set in a line: Toxicity liver stage against HepG2, at 10uM. The class given is cell-based. The arrangement: test concentration 10 uM, cell line HepG2-A16-CD81EGFP. The note with it: human, HepG2-A16-CD81EGFP cells; read-out: INHIBITION
In a few lines: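 Uninfected HepG2-A16-CD81EGFP cells, 3 × 10^3 per well, 1536-well, plated on prespotted compound at 10 μM final, parasite-free screening media added to match infected plates; puromycin 10 μM positive, DMSO 0.5% negative; run in parallel with 48 h PbLuc assay at 37 °C, 5% CO2; viability by CellTiter-Glo luminescence, normalized to controls.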

Take `CC(C)CNC(=O)CNC(=O)Nc1cccc(Cl)c1-n1cccn1`: the cytotoxicity at 10 µM was -2.45%.

On to `N#CC1COCCN1C(=O)c1cccc2cc[nH]c12` (centres undefined), for which the cytotoxicity at 10 µM turned out to be 7.1%.

Consider `O=C1CC(c2ccsc2)c2cnn(C3CCCC3)c2N1` (centres undefined), for which the cytotoxicity at 10 µM was -0.524%.

`Cc1ncsc1-c1nc(CC2CCN(C)CC2)nn1Cc1ccccc1`: the cytotoxicity at 10 µM turned out to be 10.2%.

As to `Cc1nonc1OCCNc1ncnc2sc3c(c12)CCNC3`, the cytotoxicity at 10 µM is -1.69%.

With `Cc1cnn(CC2CCCCN2CCCS(C)(=O)=O)c1` (centres undefined), the cytotoxicity at 10 µM was -10.1%.

`Cc1nn(C)cc1Cn1cc(Cl)c(N)n1`: the cytotoxicity at 10 µM was -5.61%.

As for `Cc1cccnc1N1CC2(CCN(Cc3cccnc3)C2)C1`, the cytotoxicity at 10 µM is -8.13%.

Turning to `Cn1ccnc1CN1CCCC(CO)(CCc2ccccc2)C1` (centres undefined), the cytotoxicity at 10 µM is -3.36%.

In the case of `Cc1nc(CN2CCCn3cnc(COCC4CC4)c3C2)cs1`, the cytotoxicity at 10 µM was 7.04%.

For `CC(C)(C)n1nc(C(=O)NCC2(C(N)=O)CCOCC2)cc1C1CC1`, the cytotoxicity at 10 µM is -15.9%.

Consider `COc1cc(CN2CCCC2)ccc1OC12CCCN(CC1)C2` (centres undefined), for which the cytotoxicity at 10 µM was -2.87%.

For `CN(C)C1(CNc2nccc(-c3cnn(C)c3)n2)CCSC1` (centres undefined), the cytotoxicity at 10 µM was -126%.

With `O=C(c1ccc(OCC2CC2)nc1)N1CCCC(n2cncn2)C1` (centres undefined), the cytotoxicity at 10 µM was -3.25%.

As to `Cc1ccc(S(N)(=O)=O)cc1C(=O)NC1CCCC1`, the cytotoxicity at 10 µM amounted to 1.86%.

As to `CN(CCc1ccccn1)[C@@H]1CCN(c2cccc(C#N)n2)C[C@H]1O`, the cytotoxicity at 10 µM is -13.9%.

Consider `COc1cc(-n2cccc2)c(Cl)cc1C(N)=O`, for which the cytotoxicity at 10 µM is -10.4%.

`O=S(=O)(c1cccnc1)N1CCN(Cc2nc(-c3cccs3)cs2)CC1`: the cytotoxicity at 10 µM was found to be 27.8%.

`COc1ccc(CN2CCC(O)(CN3CCCCC3)C2)c(C)c1` (centres undefined): the cytotoxicity at 10 µM is 7.5%.

Take `O=C(Cc1ccccc1Br)NCC(=O)Nc1cn[nH]c1`: the cytotoxicity at 10 µM amounted to 7.44%.

In the case of `Cc1cc(=O)n2ncnc2n1CC(O)c1ccccc1Cl` (centres undefined), the cytotoxicity at 10 µM was determined as 1.67%.

For `O=C(Cn1cc(-c2ccccc2)ncc1=O)Nc1ncc[nH]1`, the cytotoxicity at 10 µM was 5.89%.

As for `CCCN1CCC(NC(=O)Nc2ccc(OC)c(OC)c2)CC1`, the cytotoxicity at 10 µM is -13.4%.

For the molecule `CN(C)C(CNS(=O)(=O)c1cnn(C)c1)c1cccc(F)c1` (centres undefined), the cytotoxicity at 10 µM was 5.66%.

As for `Cc1ncc(CN2CCC3(CC2)CC(=O)N(C)C3)cn1`, the cytotoxicity at 10 µM stood at 9.8%.

As for `CC(=O)NCc1cc2n(n1)CCN(Cc1cccc(CCN)c1)C2`, the cytotoxicity at 10 µM was -19.5%.

With `Cc1ccsc1CN1CC[C@H]2O[C@H](C(=O)N3CCCO3)CC[C@H]21`, the cytotoxicity at 10 µM came out at 4.52%.

Regarding `CC(C(=O)N1CCOCC1)n1cc(Br)cn1` (centres undefined), the cytotoxicity at 10 µM was found to be 14.1%.

Turning to `CCCN1C[C@H](NC(=O)c2cc(C)no2)[C@@H](c2ccc(OC)cc2)C1`, the cytotoxicity at 10 µM is -27.3%.

`CCC(NC(=O)CC1CCN(CC)CC1)c1cn2cccnc2n1` (centres undefined): the cytotoxicity at 10 µM was found to be 2.46%.

In the case of `O=C1N(Cc2ccc(Cl)cc2)CCC12CCCNC2` (centres undefined), the cytotoxicity at 10 µM is -10.8%.

`Cc1noc(C)c1-c1cc(CCC2CN(C(=O)C(C)C)CCO2)ncn1` (centres undefined): the cytotoxicity at 10 µM amounted to 4.16%.

Regarding `O=C(C1CCC1)N1CCCn2nc(CNc3ncccn3)cc2C1`, the cytotoxicity at 10 µM is -123%.

Consider `CC(C)NC(=O)N1CCc2c(CNc3ncccn3)cncc2C1`, for which the cytotoxicity at 10 µM was 5.83%.

Turning to `COc1ccc(C(N)=O)cc1NCc1ncc(-c2cccs2)o1`, the cytotoxicity at 10 µM worked out at 8.2%.

On to `Cc1c(S(=O)(=O)N2CCCC2c2nnc(-c3ccsc3)o2)cnn1C` (centres undefined), for which the cytotoxicity at 10 µM was found to be 3.04%.

On to `c1cc(-c2ccc3c(c2)CCC32CCN(c3nncs3)CC2)ccn1`, for which the cytotoxicity at 10 µM amounted to 20.4%.

As for `CN(C)CCO[C@H]1C[C@@H](O)C12CCN(c1cnccn1)CC2`, the cytotoxicity at 10 µM was determined as 3.79%.

With `Cc1ccc2c(c1)CCC21CCN(C(=O)CO)CC1`, the cytotoxicity at 10 µM was -8.13%.

For `CCCc1noc(-c2cn(CC(=O)N(CC)CC)nn2)n1`, the cytotoxicity at 10 µM is 3.35%.

For the molecule `CCN1Cc2ccccc2N(C(=O)C2CCC2)CCC1=O`, the cytotoxicity at 10 µM is -3.53%.

Regarding `O=c1cc(N2CCCCC2)cnn1C[C@H](O)CO`, the cytotoxicity at 10 µM was 2.04%.

Regarding `COc1cccc(OC)c1CN1CC(=O)N(c2ccc(C)cc2)CC1C` (centres undefined), the cytotoxicity at 10 µM is 1.64%.

For the molecule `Cc1cc(F)cc2c(N3CCC(S(N)(=O)=O)CC3)c(C#N)cnc12`, the cytotoxicity at 10 µM is 0.79%.

`CNc1cc(CNC(=O)c2ccccc2)nc(-c2ccncc2)n1`: the cytotoxicity at 10 µM came to 0.462%.

As for `Cc1nc(CC(=O)N2CCN(CCOc3ccccc3)CC2)cs1`, the cytotoxicity at 10 µM was -15.2%.

For the molecule `CN(Cc1nnc(-c2cccs2)o1)Cc1nc2c(s1)CCCC2`, the cytotoxicity at 10 µM came out at 2.4%.

Consider `CC(=O)c1cnc(N(C)Cc2cc(C)cc(C)n2)nc1C`, for which the cytotoxicity at 10 µM worked out at 8.81%.

As for `O=C(NCCC1CCN(CC(F)(F)F)CC1)C1CCOC1` (centres undefined), the cytotoxicity at 10 µM is 5.69%.

Regarding `CC(=O)N1CCCC1c1nc(CN(C)C(=O)C(C)C)cc(N(C)C)n1` (centres undefined), the cytotoxicity at 10 µM was -2.62%.

In the case of `O=C(O)C(c1ccc2[nH]ccc2c1)N1CCN(c2cnccn2)CC1` (centres undefined), the cytotoxicity at 10 µM came to 2.56%.

`O=C1CCSCC(C(=O)N2CCOCC2)N1` (centres undefined): the cytotoxicity at 10 µM is -11.3%.

In the case of `CCNC(=O)N1C[C@@H]2OCC(=O)N(Cc3cccnc3)[C@@H]2C1`, the cytotoxicity at 10 µM is 7.95%.

For `COC(=O)C1CN(CC(=O)Nc2cc(F)ccc2F)c2ccccc21` (centres undefined), the cytotoxicity at 10 µM came to 8.32%.

`Cc1cc(C)n(C2CCCN(C(=O)c3cn4cccnc4n3)C2)n1` (centres undefined): the cytotoxicity at 10 µM was -4.62%.

For `COc1ccc(C2CCCN2c2nnc(C)s2)c(OC)c1` (centres undefined), the cytotoxicity at 10 µM came out at 9.74%.

With `Cc1ccc(C)c(S(=O)(=O)N2CCN(C)C3(CCC(=O)N(C)CC3)C2)c1` (centres undefined), the cytotoxicity at 10 µM amounted to 7.01%.

Consider `O=C(Cc1ccc(F)cc1)NCCNCC1CNc2ccnn2C1` (centres undefined), for which the cytotoxicity at 10 µM was -3.47%.

`Cn1cc(CNCCC(=O)NCc2ccccc2)c(-c2cccnc2)n1`: the cytotoxicity at 10 µM was -2.19%.

On to `CCN1CCN(CCCNc2ncccn2)CC1`, for which the cytotoxicity at 10 µM came to 3.41%.

For `CCC(CC)c1cc(CNC(=O)N2CCOC(C)C2)on1` (centres undefined), the cytotoxicity at 10 µM was determined as 0.433%.

As to `COc1cc(F)c(NC(=O)N(C)CCNC(=O)N(C)C)cc1F`, the cytotoxicity at 10 µM amounted to 17.6%.

Take `CC[C@@]1(O)CCN(C(=O)CCSCc2ccc(F)cc2)C[C@H]1O`: the cytotoxicity at 10 µM stood at 0.264%.

Regarding `COc1ccc(CNC(=O)N(C)CC(C)(C)O)cc1OC`, the cytotoxicity at 10 µM stood at 6.89%.

Turning to `Cc1ccc(NC2CCN(C(=O)c3ccoc3C)CC2)nn1`, the cytotoxicity at 10 µM was -12.7%.

For the molecule `COC(=O)c1cccc(C(=O)N(CCC#N)CC(C)(C)C)c1`, the cytotoxicity at 10 µM was found to be 7.72%.

For the molecule `COC(=O)[C@H](C)NC(=O)Cn1ccc2ccc(F)cc21`, the cytotoxicity at 10 µM was -0.112%.

`O=C(CC1CCN(c2cccnn2)CC1)Nc1nncs1`: the cytotoxicity at 10 µM is 1.01%.

As for `O=C(C1CCOCC1)N1CCO[C@H]2[C@@H](OCC3CC3)CC[C@@H]21`, the cytotoxicity at 10 µM was -6.22%.

In the case of `Cc1ccc(C2CSCCN2CC(=O)N2CCOCC2)cc1` (centres undefined), the cytotoxicity at 10 µM worked out at 9.04%.

As for `CC(C)C(=O)N1CCN(Cc2csc(-c3ncccn3)n2)CC1`, the cytotoxicity at 10 µM is -5.1%.

Take `Cc1csc(N2CCN(C(=O)CCNc3ncccn3)CC2)n1`: the cytotoxicity at 10 µM is -10.1%.

Turning to `Cc1cc(NCCSc2nccn2C)n2ncnc2n1`, the cytotoxicity at 10 µM was 17.5%.

Consider `N#Cc1cccnc1N1CCC2(CCCN(C3CCOCC3)C2=O)C1` (centres undefined), for which the cytotoxicity at 10 µM is -9.21%.

`O=C(CCC1CCN(C(=O)c2cc[nH]c2)CC1)NCc1cccc(Cl)c1`: the cytotoxicity at 10 µM was -2.11%.

As for `CCC(NC(=O)C(C)C)c1ccccc1C` (centres undefined), the cytotoxicity at 10 µM turned out to be 5.81%.

Consider `COCc1nc(C(=O)NS(=O)(=O)c2cc(Br)ccc2C)cs1`, for which the cytotoxicity at 10 µM is -1.66%.

Take `CCS(=O)(=O)CCNCc1cc(O)c2cc(C)cc(C)c2n1`: the cytotoxicity at 10 µM was found to be 1.36%.

Consider `CCn1c(C)nnc1SCCNc1nc(C)ncc1S(C)(=O)=O`, for which the cytotoxicity at 10 µM is -4.19%.

For the molecule `Cc1cc(CN2Cc3ccccc3CC2c2nnc(C)o2)on1` (centres undefined), the cytotoxicity at 10 µM is -0.962%.

Regarding `O=C(CCNC(=O)c1ccoc1)Nc1ccc(F)cc1F`, the cytotoxicity at 10 µM is -6.44%.

Regarding `O=C1CSC(c2ccc(O)cc2)c2sccc2N1` (centres undefined), the cytotoxicity at 10 µM turned out to be 5.31%.

Take `Cn1cccc1C(=O)N1CCc2c(CNS(C)(=O)=O)cncc2C1`: the cytotoxicity at 10 µM came to 4.68%.

Take `CCCNC(=O)c1cc(-c2cnc(N3CCCC3)nc2)cn1C`: the cytotoxicity at 10 µM is -54.6%.

`COC(=O)C1=C(C)N=C2SCC(=O)N2C1c1cnn(C)c1C` (centres undefined): the cytotoxicity at 10 µM worked out at 4.01%.

Turning to `CCCC(=O)NCC(=O)Nc1cc(F)ccc1SCC(F)F`, the cytotoxicity at 10 µM is 10.8%.

Regarding `Cc1nc(C)n(CC2CCCCN2CCCC#N)n1` (centres undefined), the cytotoxicity at 10 µM was 6.73%.

As for `CCC(C)(NCC(=O)NC(=O)NC)c1nccs1` (centres undefined), the cytotoxicity at 10 µM stood at 7.77%.

On to `CCn1cc(NC(=O)NCC2(N3CCOCC3)CCSC2)cn1` (centres undefined), for which the cytotoxicity at 10 µM was -17.1%.

For the molecule `O=C(NCc1ncc(-c2ccccc2)o1)NC1CCC(O)CC1` (centres undefined), the cytotoxicity at 10 µM was -41.8%.

Turning to `CCc1nc2n(n1)CC(NCc1nc(C)c(C)o1)CC2` (centres undefined), the cytotoxicity at 10 µM was -11%.

For the molecule `O=C(c1cccs1)N1CCOCC2(C1)CN(c1ccccc1)C(=O)CO2` (centres undefined), the cytotoxicity at 10 µM is -0.756%.

Take `Cc1ccc(CNCc2nnc3n2CC(C(F)(F)F)CC3)o1` (centres undefined): the cytotoxicity at 10 µM was determined as 9.87%.

As for `COC(=O)CCCNC(=O)N1CCc2c([nH]c3ccc(Cl)cc23)C1`, the cytotoxicity at 10 µM amounted to 9.43%.

As for `CCOC(=O)CCC(=O)N1CCC(Oc2ccc(C(F)(F)F)cn2)CC1`, the cytotoxicity at 10 µM is 11.6%.

`CN1CCN(C(=O)C2(NC(N)=O)CCCCC2)Cc2ccccc21`: the cytotoxicity at 10 µM was -6.32%.

With `F[C@@H]1CN(CC2CC2)C[C@@H]1OCc1nc2ncccc2[nH]1`, the cytotoxicity at 10 µM is 5.52%.

For `Cc1cc(C)n(CC2CN(c3cnc4ccccc4n3)CCO2)n1` (centres undefined), the cytotoxicity at 10 µM is -2.42%.

As for `CCOc1ccc(NC(C)=O)cc1S(=O)(=O)Nc1nccs1`, the cytotoxicity at 10 µM is -8.2%.
